Experimental data reported in publication PMC3152441 (Chemistry & biology, 2011).

Columns and labels:
[1] = test system: RIG-I/MDA-5, IRF3; test: HEK293T ISRE-driven luciferase reporter, other interferon response stimuli; type: cell-based; conditions: 5 μM compound; poly(I:C), poly(dA:dT), Sendai virus
How it was run: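 HEK293T cells stably expressing an ISRE-driven luciferase reporter were cultured ± 5 μM test compound with 1 μg/ml poly(I:C) (LyoVec lipid transfection), 1 μg/ml poly(dA:dT) (LyoVec) or Sendai virus. Luciferase was measured after 24 h. Mean ± SD, n=4.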

[2] = test system: NF-κB, MAPK and Akt signalings; test: γ-tri-DAP-dependent signaling; type: cell-based
[3] = molecular target: T1, TLR9 (Homo sapiens, UniProt Q9NR96); test: 697 pre-B leukemia cells NF-κB-luciferase reporter, CpG DNA; type: cell-based; conditions: 697 cells, 10 μM compound, 5 μM ODN2006, 24h
T1 sequence (Q9NR96 26-1032): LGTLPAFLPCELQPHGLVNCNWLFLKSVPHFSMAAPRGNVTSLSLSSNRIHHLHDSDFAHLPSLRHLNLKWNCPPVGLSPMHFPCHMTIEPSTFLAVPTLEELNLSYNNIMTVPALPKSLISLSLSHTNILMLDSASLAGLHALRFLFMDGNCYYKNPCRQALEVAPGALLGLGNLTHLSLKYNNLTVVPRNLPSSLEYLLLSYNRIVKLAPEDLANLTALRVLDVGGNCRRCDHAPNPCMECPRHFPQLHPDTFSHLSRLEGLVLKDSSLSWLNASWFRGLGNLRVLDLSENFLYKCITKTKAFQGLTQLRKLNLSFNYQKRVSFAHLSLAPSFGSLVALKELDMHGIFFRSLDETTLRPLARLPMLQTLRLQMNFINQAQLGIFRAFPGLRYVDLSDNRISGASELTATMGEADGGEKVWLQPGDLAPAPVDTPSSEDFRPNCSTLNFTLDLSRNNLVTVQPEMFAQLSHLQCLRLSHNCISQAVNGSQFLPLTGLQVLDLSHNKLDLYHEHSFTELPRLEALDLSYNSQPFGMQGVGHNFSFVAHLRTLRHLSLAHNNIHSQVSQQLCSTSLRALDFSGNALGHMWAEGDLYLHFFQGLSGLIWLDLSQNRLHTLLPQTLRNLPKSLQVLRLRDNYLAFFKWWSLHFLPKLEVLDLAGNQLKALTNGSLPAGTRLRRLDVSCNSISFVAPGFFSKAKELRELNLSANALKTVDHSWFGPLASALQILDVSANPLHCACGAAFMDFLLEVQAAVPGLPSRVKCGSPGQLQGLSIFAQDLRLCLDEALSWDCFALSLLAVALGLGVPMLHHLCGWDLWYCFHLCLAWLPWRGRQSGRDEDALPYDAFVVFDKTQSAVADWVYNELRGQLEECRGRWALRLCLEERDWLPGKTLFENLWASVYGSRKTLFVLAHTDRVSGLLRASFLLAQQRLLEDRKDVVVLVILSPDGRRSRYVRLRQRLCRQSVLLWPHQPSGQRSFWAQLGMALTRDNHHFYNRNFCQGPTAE
How it was run: (§1)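 697 cells stably carrying an NF-κB-luciferase reporter were cultured with or without 10 μM test compound plus inducer: 100 ng/ml BAFF or 5 μM ODN2006 as TLR9 ligand. Luciferase activity was read 24 h later. Mean ± SD, n=3.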

[4] = test system: IκBα; test: γ-tri-DAP-induced expression of NF-κB target gene IκBα; type: cell-based
[5] = molecular target: NOD2 (Homo sapiens, UniProt Q9HC29); test: Subcellular fractionation of MCF-7 cells stably expressing epitope-tagged NOD2; type: cell-based; conditions: MCF-7 cells expressing NOD2
[6] = Cell viability under diverse cell treatments; type: cell-based
[7] = test system: TLR1, 2, 4, 5, 6 and 8; test: THP.1 macrophage NF-κB/AP-1-inducible SEAP reporter, TLR agonists; type: cell-based, Human; conditions: 5 μM compound, 24 h, PMA-differentiated THP.1
How it was run: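 PMA-differentiated THP.1 cells carrying NF-κB-driven SEAP were cultured ± 5 μM test compound with TLR inducers: 0.5 μg/ml Pam3CSK4, heat-killed Listeria monocytogenes (HKLM), 1 μg/ml FSL-1, 0.5 μg/ml LPS, 0.5 μg/ml flagellin or 1 μg/ml ssRNA40. Supernatant SEAP was measured after 24 h, as % of inducer alone. Mean ± SEM, n=2.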

[8] = test system: NOD1 signaling; test: Gene transfection experiments in HEK 293T-NF-κB-luciferase cells; type: cell-based
How it was run: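 HEK293T NF-κB-luciferase cells were transfected with NOD1, RIP2, XIAP or GFP plasmids in various combinations. After 24 h, cells were cultured ± 3.5 μg/ml γ-tri-DAP, ± 10 μM test compound, or both, for 24 h. Luciferase was normalised to GFP-transfected cells (100%). Mean ± SD, n=4.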

[9] = test system: non-canonical NF-κB activation induced by BAFF; test: 697 pre-B leukemia cells NF-κB-luciferase reporter, BAFF; type: cell-based; conditions: 697 cells, 10 μM compound, 100 ng/ml BAFF, 24h
How it was run: as §1

[10] = test system: inflammasomes; test: IL-1β secretion induced by inflammasome activators; type: cell-based; conditions: 5 μM compound; MSU, poly(dA:dT), LPS plus ATP, S. typhimurium
How it was run: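 RAW264.7 macrophages were treated with 5 μM test compound, with LPS pre-treatment to induce pro-IL-1β synthesis. Supernatants were taken at 2 h (Salmonella) or 4 h (others). IL-1β by ELISA. Mean ± SD, n=3.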

[11] = test system: Bcl-XL and Bid; test: Ni/NTA pull-down of purified His6-tagged control proteins; conditions: purified protein, 20 μM compound
How it was run: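 Purified His6-Bcl-XL or His6-Bid (≈0.4 ug) was pre-incubated 60 min with 20 μM test compound, with DMSO as control. Ni-NTA agarose beads were added and incubated overnight at 4°C. Pulled-down protein was immunoblotted with anti-His antibody. Bands were quantified relative to the DMSO control.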

Chain of NOD2 (Q9HC29 whole entry): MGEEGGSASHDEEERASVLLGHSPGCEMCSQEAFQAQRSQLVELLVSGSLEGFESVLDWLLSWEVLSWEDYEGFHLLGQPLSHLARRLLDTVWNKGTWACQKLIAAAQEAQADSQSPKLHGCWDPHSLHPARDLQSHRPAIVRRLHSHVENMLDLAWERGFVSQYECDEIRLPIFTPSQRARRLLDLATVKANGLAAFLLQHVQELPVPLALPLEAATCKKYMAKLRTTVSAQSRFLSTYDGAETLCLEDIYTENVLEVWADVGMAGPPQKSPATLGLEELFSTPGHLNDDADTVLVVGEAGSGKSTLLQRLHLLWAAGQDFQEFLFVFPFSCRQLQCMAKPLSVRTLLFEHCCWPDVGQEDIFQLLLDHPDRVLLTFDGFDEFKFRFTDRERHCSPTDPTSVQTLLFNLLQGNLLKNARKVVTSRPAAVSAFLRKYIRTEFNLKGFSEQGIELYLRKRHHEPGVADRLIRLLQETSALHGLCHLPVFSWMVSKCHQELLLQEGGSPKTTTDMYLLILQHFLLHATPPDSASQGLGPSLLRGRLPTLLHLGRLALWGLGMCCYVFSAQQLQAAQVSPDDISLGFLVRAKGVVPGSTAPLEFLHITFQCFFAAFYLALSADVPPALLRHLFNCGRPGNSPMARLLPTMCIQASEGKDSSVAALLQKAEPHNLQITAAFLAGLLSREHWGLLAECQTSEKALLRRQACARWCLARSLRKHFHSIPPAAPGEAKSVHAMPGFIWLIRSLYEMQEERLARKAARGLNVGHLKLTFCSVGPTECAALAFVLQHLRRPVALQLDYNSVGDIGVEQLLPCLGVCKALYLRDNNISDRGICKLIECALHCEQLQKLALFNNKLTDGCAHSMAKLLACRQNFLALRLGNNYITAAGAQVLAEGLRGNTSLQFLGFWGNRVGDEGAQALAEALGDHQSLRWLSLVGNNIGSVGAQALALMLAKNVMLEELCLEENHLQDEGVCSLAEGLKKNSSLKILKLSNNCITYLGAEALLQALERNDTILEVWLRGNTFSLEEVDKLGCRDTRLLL

## Cc1ccc(S(=O)(=O)n2c(N)nc3ccccc32)cc1 [CID-1088438]
[1]
  ISRE-driven reporter gene activity induced by other interferon response stimuli: no inhibition
[2]
  Akt survival pathway: without affecting
  γ-tri-DAP-dependent activation of MAPK (p38 phosphorylation): inhibits
  γ-tri-DAP-dependent activation of NF-κB (IκBα phosphorylation and degradation): inhibits
[3]
  NF-κB activity induced by TLR9 ligand CpG DNA: did not inhibit
[4]
  γ-tri-DAP-induced expression of IκBα at the mRNA level: inhibited
[5]
  NOD2 compartmentalization: No changes
[6]
  Cell viability: not affected
[7]
  NF-κB-inducible SEAP activity induced by TLR agonists: No inhibitory effects
[8]; 10 μM compound, 24 hrs
  site of action in NOD1 signaling (NOD1, RIP2, XIAP transfection): targets NOD1 signaling upstream of RIP2
[8]; data not shown
  impact in cells over-expressing IKKγ/NEMO, MYD88, FLIP, CARD6, APAF1 or NLRC4: No significant impact
[9]
  non-canonical NF-κB activation induced by BAFF: not inhibited
[10]
  IL-1β secretion induced by various inflammasome activators: did not inhibit
[11]
  binding of His6-tagged control proteins Bcl-XL and Bid to Ni/NTA: without affecting
